Screening results: PubChem, several laboratories
Rows were chosen to be rich in hits. Some 0.11% of all compounds tested hit in one or more screens of this group.
Calb biofilm kill: mixture kills Candida albicans biofilm cells | inhibition, % at 7.6 µM | 0.02% of 120,000 active | C. albicans biofilm persisters + clotrimazole, fluorescence viability; primary screen in compound mixtures of four per well;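 also: compounds exposed to preformed 24 h biofilms for 48 h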
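Test system: C. albicans CAF4-2 wild-type biofilms; buffer or medium: RPMI/MOPS medium, pH 7.0; schedule: 24 h biofilm formation, then 48 h compound exposure, 37 °C; detection: Alamar Blue fluorescence; measure: percent inhibition of biofilm viability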
Furin inhibitor: inhibitors of human furin; inhibition, % at 20 µM or 30 µM; purified furin, fluorogenic substrate cleavage; 0.061% of 220,000 active; AID 463115; P09958; in the data active = inhibition above about 25%
Target sequence (P09958 108-714 limits assumed): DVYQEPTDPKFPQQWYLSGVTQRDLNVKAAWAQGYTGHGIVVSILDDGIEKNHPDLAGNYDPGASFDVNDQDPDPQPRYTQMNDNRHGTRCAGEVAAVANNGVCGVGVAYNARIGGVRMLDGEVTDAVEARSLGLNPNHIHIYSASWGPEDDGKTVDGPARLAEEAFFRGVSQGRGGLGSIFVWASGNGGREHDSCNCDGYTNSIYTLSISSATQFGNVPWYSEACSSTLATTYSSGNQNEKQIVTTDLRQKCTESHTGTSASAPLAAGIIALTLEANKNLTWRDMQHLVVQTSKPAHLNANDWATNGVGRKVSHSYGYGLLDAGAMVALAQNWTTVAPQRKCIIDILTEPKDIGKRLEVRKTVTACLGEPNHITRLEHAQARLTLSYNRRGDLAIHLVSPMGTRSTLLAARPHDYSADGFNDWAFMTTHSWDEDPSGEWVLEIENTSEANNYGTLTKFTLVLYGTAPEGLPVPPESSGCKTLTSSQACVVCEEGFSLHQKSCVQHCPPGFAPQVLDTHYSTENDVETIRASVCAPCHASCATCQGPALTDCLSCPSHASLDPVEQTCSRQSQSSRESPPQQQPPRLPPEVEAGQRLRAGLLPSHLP
Pf gametocyte: kills late stage P. falciparum gametocytes; P. falciparum stage V gametocytes, ATP luminescence, 24 h; inhibition, % at 10.9 µM; 0.065% of 150,000 active;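 active = inhibition above the mean plus 3 SD of compounds within the control limits, set per campaign, cut at about 38% in these data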
Each line names hits and unclear results; the compound was inactive in the other large screens.

CN(C)c1ccc(/C=N/N2C(=O)c3ccccc3C2=O)cc1	none
Cc1cccc(-n2ccnc2CN2CCC(CO)(Cc3ccccc3)CC2)c1	none
O=C(/C=C/c1ccc(Br)o1)Nc1nnc(C2CC2)s1	none (no result: Pf gametocyte)
Oc1c(Cl)cc(Cl)c2cccnc12	Calb biofilm kill 43.3
COc1cc(OC)cc(-c2cc3nc(C)c(CCC(=O)NCc4ccccc4)c(C)n3n2)c1	Pf gametocyte 38.6
CCOc1ccccc1N1CCN(C(=O)c2ccncc2)CC1	none (no result: Calb biofilm kill, Pf gametocyte)
COc1ccccc1N=c1oc2cc(O)ccc2cc1C(=O)NCC1CCCO1 (stereo unspecified)	none (no result: Calb biofilm kill)
CNc1nc(C23CC4CC(CC(C4)C2)C3)cs1	none
Cc1ccc(-c2csc3nc[nH]c(=S)c23)cc1	Pf gametocyte 51.0
Cc1ccc2nc(/C(C#N)=C/c3cn[nH]c3-c3ccc(F)cc3)[nH]c2c1	Furin inhibitor 28.2 (no result: Calb biofilm kill, Pf gametocyte)
CC(=O)Nc1cc(-c2ccccc2)nn1Cc1ccc(Cl)cc1	none (no result: Calb biofilm kill, Pf gametocyte)
Cc1ccc(C)n1-c1sc2c(c1C#N)CCC(C)C2 (stereo unspecified)	Pf gametocyte 38.3 (no result: Calb biofilm kill)
CC(=O)NC(C)c1cc(Cl)c2cccnc2c1O (stereo unspecified)	none (no result: Calb biofilm kill, Furin inhibitor)
CCOc1ccccc1N1CCN(C(=O)c2ccc3[nH]c4c(c3c2)CCCC4)CC1	Pf gametocyte 44.5
O=C1CCCC(=O)C1CS(=O)(=O)c1ccccc1	Pf gametocyte 38.7
COc1cc2c(=O)n(CCCC(=O)NCC3CCCO3)c(=O)n(CC(=O)c3ccc(F)cc3)c2cc1OC (stereo unspecified)	none
O=c1c2ccccc2oc2cc(-c3ccc4[nH]ccc4c3)ccc12	none (no result: Calb biofilm kill, Furin inhibitor)
COc1ccc(-c2noc(CCC(=O)NCc3cc(Br)ccc3OC)n2)cc1	none (no result: Calb biofilm kill)
O=C(Nc1cccc(Cn2cccn2)c1)c1cc2c(s1)CCCC2	Furin inhibitor 25.7 (no result: Calb biofilm kill, Pf gametocyte)
COc1ccc(N2C(=O)CSC23C(=O)N2CCCc4cccc3c42)cc1 (stereo unspecified)	Pf gametocyte 42.1 (no result: Calb biofilm kill)
O=C(c1ccc(COc2ccccc2Br)o1)N1N=C(C(F)F)CC1(O)C(F)F (stereo unspecified)	Pf gametocyte 48.8
CCOc1cccc(=O)c2c(C)n(C)c(C)c12	none (no result: Calb biofilm kill)
CC1(C)CC(=O)C(/C=N/c2ccccn2)=C(O)C1	Furin inhibitor 50.8 (no result: Calb biofilm kill, Pf gametocyte)
CCOc1cc(-c2sc(Nc3ccccc3)n[n+]2C)ccc1OC	none (no result: Calb biofilm kill, Furin inhibitor)
CC(C)NC(=O)NC(=O)COC(=O)Cc1c(F)cccc1Cl	none (no result: Pf gametocyte)
CCOc1ccc(C(=O)Nc2ccc(Cc3ccncc3)cc2)cc1Br	none
CCN1CCN(c2ccc(NC(=O)c3cccc(F)c3)cc2Cl)CC1	none
CCc1cc(C(c2ccccn2)N2CCN(C)CC2)c(NC(=O)c2ccccc2)s1 (stereo unspecified)	Furin inhibitor 25.1
COc1ccccc1N=c1oc2cc(O)ccc2cc1C(N)=O	Pf gametocyte 55.6 (no result: Calb biofilm kill)
O=C1CC(c2ccc(Cl)cc2)CC(=O)C1CS(=O)(=O)c1ccccc1 (stereo unspecified)	none
CC1(C)CC(=O)C(C=Nc2cccc(/N=C/C3=C(O)CC(C)(C)CC3=O)n2)=C(O)C1	none (no result: Calb biofilm kill, Pf gametocyte)
Cc1cc(-c2ccccc2)nc(N2CCC(C(=O)NCC3CCCCC3)CC2)n1	none (no result: Calb biofilm kill, Pf gametocyte)
Cc1ccc(/C=C/C(=O)OCC(=O)NC(C)C)o1	none
CC1(C)CC(=O)C(/C=N/n2cnc3ccccc3c2=O)=C(O)C1	Furin inhibitor 78.7 (no result: Calb biofilm kill, Pf gametocyte)
COc1ccc(Br)cc1CNC(=O)CCc1nc(-c2ccc(C)cc2)no1	Furin inhibitor 25.8 (no result: Calb biofilm kill, Pf gametocyte)
COc1ccccc1C1(CCNC(C)c2cccs2)CCOC(C(C)C)C1 (stereo unspecified)	none
Cc1c(N=C/C=C2\N(C)c3ccccc3C2(C)C)c(=O)n(-c2ccccc2)n1C	none (no result: Calb biofilm kill)
CCn1c(SCC(=O)Nc2cc(F)ccc2C)nnc1-c1ccccc1O	Furin inhibitor 32.2 (no result: Calb biofilm kill)
Cc1ccc2nc(/C(C#N)=C/c3ccc(O)c(O)c3)[nH]c2c1	none (no result: Calb biofilm kill, Furin inhibitor)
Cn1cc(CCNC(=O)CC2C(=O)NCCN2CC(c2ccccc2)c2ccccc2)cn1 (stereo unspecified)	none
CN(C)C=NC(=O)c1cn(-c2ccc(F)cc2)c(=O)c2ccccc12	none
CNS(=O)(=O)c1ccc(NS(=O)(=O)c2ccccc2F)cc1	none
COc1ccc(/C=N/N2C(=O)c3ccccc3C2=O)cc1	Pf gametocyte 56.8
COc1cc(Cl)c(CN2CCCC(CO)(Cc3cccc(Cl)c3)C2)cc1OC (stereo unspecified)	none (no result: Calb biofilm kill, Furin inhibitor)
Cc1sc(NC(=O)c2ccccc2)c(C(c2ccccn2)N2CCN(CCO)CC2)c1C (stereo unspecified)	none (no result: Pf gametocyte)
O=C1Cc2ccccc2C(=O)N1OCc1ccc(Cl)cc1	Pf gametocyte 40.7
CCN1/C(=C/c2ccc3cc(C)ccc3[n+]2CC)Sc2ccccc21	none
CCN=C1SC(CC(N)=O)C(=O)N1CC (stereo unspecified)	none
CC(=O)Nc1cc(-c2ccc(Cl)cc2)nn1-c1ccccc1	Furin inhibitor 27.6 (no result: Pf gametocyte)
CN(C)c1ccc(Nc2ccc([N+](=O)[O-])cn2)cc1	none (no result: Calb biofilm kill, Furin inhibitor)
COC(=O)c1[nH]c2ccccc2c1NC(=O)CN1CCCCCC1	none (no result: Calb biofilm kill, Pf gametocyte)
O=C(CSc1nnc(-c2ccc(F)cc2)o1)NC1CCCCC1	Pf gametocyte 43.1
O=C1CSC2(C(=O)N3CCCc4cccc2c43)N1c1cccc(C(F)(F)F)c1 (stereo unspecified)	none (no result: Calb biofilm kill, Pf gametocyte)
O=C(Cn1c(C(F)(F)F)nc2ccccc21)Nc1ccccc1C(=O)O	Pf gametocyte 39.4
CCN1CCN(C2=CC3=CC(=C(C#N)C#N)CCC3CC2)CC1 (stereo unspecified)	Furin inhibitor 27.6 (no result: Pf gametocyte)
Cc1ccc(C2=N/C(=C\c3coc4ccccc4c3=O)C(=O)O2)cc1	none (no result: Calb biofilm kill, Furin inhibitor)
Cc1ccc(C2(CCNC(C)c3cccs3)CCOC(C(C)C)C2)cc1 (stereo unspecified)	Calb biofilm kill 41.1
CC(=O)Nc1cccc(Cn2cccn2)c1	none (no result: Calb biofilm kill, Pf gametocyte)
COc1ccc(OC)c(C(=O)Nc2ccc3[nH]ccc3c2)c1	none (no result: Calb biofilm kill, Furin inhibitor)
CCn1c(SCC(=O)Nc2ccccc2C)nnc1-c1ccccc1O	none (no result: Calb biofilm kill, Pf gametocyte)
O=C(Cn1cc(S(=O)(=O)N2CCN(c3ccccc3F)CC2)c2ccccc2c1=O)NCCCN1CCCCCC1	none
Cc1c(N=C/C=C2/N(C)c3ccccc3C2(C)C)c(=O)n(-c2ccccc2)n1C	Furin inhibitor 26.3
O=C(CSc1nnc(-c2ccncc2)o1)NC1CCCCC1	none
COC(=O)c1cc(NC(=O)Nc2cccc(Cl)c2)ccc1Cl	none (no result: Calb biofilm kill, Pf gametocyte)
O=C(CN1C(=O)CCC1=O)Nc1cccc(NC(=O)CN2C(=O)CCC2=O)c1	none (no result: Pf gametocyte)
O=C1c2ccccc2C(=O)N1OCc1ccc(Cl)cc1	none (no result: Calb biofilm kill, Pf gametocyte)
CCn1cc(CNCc2cn(C)nc2-c2ccc(C3CCCCC3)cc2)cn1	none
O=C(c1cnn2c(-c3ccccc3)cc(-c3ccccc3)nc12)N1CCN(Cc2ccccc2)CC1	none (no result: Calb biofilm kill, Furin inhibitor)
CN(C)/C=C1\C(=O)N(C)N=C1C(F)(F)F	none
CC1(C)CC(=O)C(C=Nc2ccccc2)=C(O)C1	none (no result: Calb biofilm kill)
CC(=O)Nc1sc2c(c1C#N)CCC(C)C2 (stereo unspecified)	none
COc1cccc(=O)c2c(C)n(C)c(C)c12	Pf gametocyte 38.8 (no result: Calb biofilm kill)
CCCCC(CC)CNC(=O)CC1Nc2c3ccccc3nc(=S)n2C1=O (stereo unspecified)	none
COC(=O)c1[nH]c2ccccc2c1NC(=O)CN1CCC(C(N)=O)(N2CCCCC2)CC1	Furin inhibitor 28.1 (no result: Calb biofilm kill)
CCOC(=O)CSc1nc2cc3c(cc2cc1C#N)OCO3	none (no result: Calb biofilm kill, Pf gametocyte)
COC(=O)c1cc(NC(=O)c2ccc(-c3ccccc3)cc2)ccc1Cl	Pf gametocyte 41.4
